Measurements from different studies.
Each line is one published result; the experiments were not run side by side.
Target: Serine/threonine-protein kinase NLK (NLK, Homo sapiens, UniProt Q9UBE8)
Sequence (Q9UBE8 1-527, as in one of the studies): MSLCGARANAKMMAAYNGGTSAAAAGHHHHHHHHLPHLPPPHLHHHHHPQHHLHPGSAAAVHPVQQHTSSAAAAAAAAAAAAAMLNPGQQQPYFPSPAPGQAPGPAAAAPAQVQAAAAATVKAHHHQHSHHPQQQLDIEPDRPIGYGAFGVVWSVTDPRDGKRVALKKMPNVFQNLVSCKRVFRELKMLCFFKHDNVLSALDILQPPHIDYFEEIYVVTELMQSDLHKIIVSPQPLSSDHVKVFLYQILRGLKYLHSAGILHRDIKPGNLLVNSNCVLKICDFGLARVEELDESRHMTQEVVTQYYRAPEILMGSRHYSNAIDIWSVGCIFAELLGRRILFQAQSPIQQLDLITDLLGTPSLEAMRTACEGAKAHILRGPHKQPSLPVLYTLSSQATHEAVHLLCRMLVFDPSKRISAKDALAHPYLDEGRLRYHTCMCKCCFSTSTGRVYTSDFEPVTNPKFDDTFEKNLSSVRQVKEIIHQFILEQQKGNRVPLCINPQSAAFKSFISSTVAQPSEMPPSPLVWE

Compound | effect on | action | technique | concentration | quantity | result
N#CC1(c2ccccn2)CCN(Cc2cc(C(=O)O)c(=O)n3ccccc23)CC1 | cell-free assay | – | competition with immobilised ligand | 1 µM | remaining binding | 100%
Cc1nn(C)cc1-c1nc2c(N3CCN(Cc4ccc(Cl)cc4)CC3)c(Cl)cnc2[nH]1 | binding | – | competition with immobilised ligand | 1 µM | remaining binding | 72%
COc1cc(Nc2ncc(F)c(Nc3ccc4c(n3)NC(=O)C(C)(C)O4)n2)cc(OC)c1OC | binding | – | – | 10 µM | inhibition | 0%
O=c1[nH]c2ccccc2n1C1CCN(Cc2ccc(-c3[nH]c4cc5ncnc5cc4nc3-c3ccccc3)cc2)CC1 | cell-free assay | – | – | 0.5 µM | remaining signal | 104%
COc1ncccc1-c1cnn2ccc(N3CCN(C(=O)OC(C)C)CC3)nc12 | binding | – | competition with immobilised ligand | 1 µM | remaining binding | 100%
Cn1cc(-c2cccc(N3CCc4c(sc5c4CC(C)(C)C5)C3=O)c2CO)cc(Nc2ccncn2)c1=O | enzyme activity | inhibitor | – | 1 µM | inhibition | -10%
Cn1cncc1[C@@](O)(COc1ccc(C#N)cc1-c1ccc(OC(F)(F)F)cc1)c1ccc(C#N)cc1 | cell-free assay | – | competition with immobilised ligand | 1 µM | remaining binding | 100%
Nc1ncc(-c2nc(N3CCOCC3)nc(N3CCOCC3)n2)c(C(F)F)n1 | binding | – | competition with immobilised ligand | 10 µM | remaining binding | 88%
Cn1cc(-c2cc(F)cc(N3CCn4c(cc5c4CCCC5)C3=O)c2CO)cc(Nc2ccc(N3CCN(C4COC4)CC3)cn2)c1=O | enzyme activity | inhibitor | – | 0.1 µM | inhibition | -4%
